From paper PMC5826595 (Chemistry (Weinheim an der Bergstrasse, Germany), 2017)
Read-outs that look alike come from different tables or passages of the source. One block for each compound: values may come before it.

Tests used:
[1] = biological target: Aβ42 (Homo sapiens, UniProt P05067); type: biochemical; conditions: inhibition experiment; vs compound-free and L2-b1-treated conditions
In short: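 Aβ42 (25 μM) was incubated with test compound (50 μM), either metal-free or with CuCl2 or ZnCl2 (25 μM). Cu samples were at pH 6.6; metal-free and Zn samples at pH 7.4. Incubation was at 37 °C with constant agitation. Size distribution was read by gel/Western blot with anti-Aβ antibody 6E10, and morphology by TEM of the same samples.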

[2] = biological target: Cu^II–Aβ40 (Homo sapiens, UniProt P05067); test: nESI-MS and MS/MS of Aβ40 incubated with Cu^II and compound; type: biochemical; conditions: [Aβ40] 20 μM; [CuCl2] 20 μM; [L2-b2] 120 μM; pH 7.5; 37 °C; 30 min
Chain of Cu^II–Aβ40 (P05067 672-711 limits assumed): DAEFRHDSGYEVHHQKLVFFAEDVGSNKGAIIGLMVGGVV

[3] = biological target: preformed Aβ40 aggregates (Homo sapiens, UniProt P05067); type: biochemical; conditions: metal-free and metal-treated conditions
Chain of preformed Aβ40 aggregates (P05067 672-711 limits assumed): as above

[4] = biological target: T1, metal-free Aβ40 (Homo sapiens, UniProt P05067); test: ESI-MS of metal-free Aβ40 incubated with compound; type: binding; conditions: [Aβ40] 10 μM; [L2-b2] 50 μM; pH 7.5; 37 °C; 6 h
T1 sequence (P05067 672-711 limits assumed): as above

[5] = biological target: Aβ40 (Homo sapiens, UniProt P05067); type: biochemical; conditions: inhibition experiment; vs compound-free and L2-b1-treated conditions
Chain of Aβ40 (P05067 672-711 limits assumed): as above

[6] = biological target: T2, metal-free Aβ40 monomer (Homo sapiens, UniProt P05067); test: 2D SOFAST-HMQC NMR with metal-free monomeric Aβ40; type: binding; conditions: [Aβ40] 80 μM; compound 800 μM (10 equiv); pH 7.4; 10 °C
T2 sequence (P05067 672-711 limits assumed): as above
In short: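 Uniformly ¹⁵N-labeled monomeric Aβ40 (80 μM) with test compound at 0 or 800 μM in 20 mM phosphate buffer, pH 7.4, 50 mM NaCl, 7 % (v/v) D₂O, at 10 °C. 2D ¹H–¹⁵N SOFAST-HMQC spectra were recorded at 900 MHz with a cryogenic probe. Per-residue chemical shift perturbations were plotted against the average CSP with standard deviation; unresolved residues were excluded.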

[7] = tested on: SK-N-BE(2)-M17 (M17) cells; test: Viability of cells treated with metal-free Aβ or metal–Aβ followed by compound; type: cell-based, human; conditions: [Aβ] 10 μM, [CuCl2 or ZnCl2] 10 μM, [L2-b2] 20 μM, MTT
In short: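 SK-N-BE(2)-M17 neuroblastoma cells were first exposed to metal-free Aβ40 or Aβ42, or to Aβ premixed with CuCl2 or ZnCl2. Test compound was added afterwards. Viability was measured by MTT absorbance on a microplate reader and expressed as % of cells given DMSO only (0–1 %, v/v).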

[8] = TEAC assay in EtOH; type: biochemical; conditions: relative to Trolox
In short: (§1)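 Radical scavenging was measured by the test compound's quenching of pre-formed ABTS cation radicals (ABTS•⁺). The read-out was absorbance on a microplate reader, and capacity was expressed as Trolox equivalents.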

[9] = TEAC assay in M17 cell lysates; type: biochemical; conditions: relative to Trolox
In short: as §1

[10] = biological target: preformed Aβ42 aggregates (Homo sapiens, UniProt P05067); type: biochemical; conditions: metal-free and metal-treated conditions
Chain of preformed Aβ42 aggregates (P05067 672-713 limits assumed): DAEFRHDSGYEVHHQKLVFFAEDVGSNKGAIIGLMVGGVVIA

[11] = tested on: metal-free Aβ and metal–Aβ; conditions: ref 4b,f; cited from earlier work
[12] = biological target: T2, metal-free Aβ40 monomer; conditions: ref 4e; cited from earlier work
[13] = biological target: T1, metal-free Aβ40; conditions: ref 4b,f; cited from earlier work

Chain of Aβ42 (P05067 672-713 limits assumed): as above

SMILES: CN(C)c1ccc(NCc2ccc(N(C)C)cn2)cc1 [L2-b2, N^1-((5-(dimethylamino)pyridin-2-yl)methyl)-N^4,N^4-dimethylbenzene-1,4-diamine]
Morphology of resultant Aβ42 aggregates (TEM) [1]: more amorphous aggregates and/or smaller fibrils
Mass loss of Aβ40 compared to apo Aβ40 (degraded Aβ) [2]: 89.1 (± 0.1) Da
Disaggregation of preformed Aβ40 aggregates (gel/Western blot) [3]: displayed various-sized peptide aggregates to different degrees
Interaction with metal-free Aβ (ESI-MS) [4]: forming a covalent adduct of Aβ–cationic imine
Morphology of resultant Aβ40 aggregates (TEM) [5]: more amorphous aggregates and/or smaller fibrils
Interaction with metal-free Aβ40 monomer (CSP) [6]: weak interactions with metal-free Aβ
Effect on toxicity triggered by metal-free Aβ and metal–Aβ in living cells [7]: possibly alleviate toxicity triggered by metal-free Aβ and metal–Aβ in living cells
TEAC value [8]: 1.9 ± 0.1
TEAC value [9]: 1.1 ± 0.1
Disaggregation of preformed Aβ42 aggregates (gel/Western blot) [10]: dismantle preformed metal-free and metal-treated Aβ42 aggregates

SMILES: NCc1ccccn1 [PMA1, pyridin-2-yl-methanamine, reference compound]
Disaggregation of preformed Aβ40 aggregates (gel/Western blot) [3]: could not detectably disaggregate preformed Aβ40 aggregates

SMILES: CN(C)c1ccc(NCc2ccccn2)cc1 [L2-b, N^1,N^1-dimethyl-N^4-(pyridin-2-ylmethyl)benzene-1,4-diamine]
Reactivity toward metal-free Aβ and metal–Aβ aggregation pathways [11]: reactivity only for metal–Aβ species
Interaction with metal-free Aβ40 monomer (CSP) [12]: weak interactions with metal-free Aβ
Interaction with metal-free Aβ [13]: unable to interact with metal-free Aβ

SMILES: c1ccc(CNCc2ccccn2)nc1 [DPA1, bis(pyridin-2-ylmethyl)amine, reference compound]
Disaggregation of preformed Aβ40 aggregates (gel/Western blot) [3]: could not detectably disaggregate preformed Aβ40 aggregates

Interaction with metal-free Aβ40 monomer (CSP) [6]: weak interactions with metal-free Aβ
SMILES: CN(C)c1ccc(CNc2ccccc2)nc1 [L2-b1, N,N-dimethyl-6-((phenylamino)methyl)pyridin-3-amine]
Disaggregation of preformed Aβ40 aggregates (gel/Western blot) [3]: could not detectably disaggregate preformed Aβ40 aggregates
TEAC value [8]: 0.8 ± 0.1
TEAC value [9]: 0.7 ± 0.1

SMILES: CN(C)c1ccc(CNCc2ccc(N(C)C)cn2)nc1 [DPA2, 6-((((5-(dimethylamino)pyridin-2-yl)methyl)amino)methyl)-N,N-dimethylpyridin-3-amine]
Disaggregation of preformed Aβ40 aggregates (gel/Western blot) [3]: could not detectably disaggregate preformed Aβ40 aggregates

SMILES: CN(C)c1ccc(CN)nc1 [PMA2, 6-(aminomethyl)-N,N-dimethylpyridin-3-amine, reference compound]
Disaggregation of preformed Aβ40 aggregates (gel/Western blot) [3]: could not detectably disaggregate preformed Aβ40 aggregates
